Tests used:
Format in all cases: functional
Homo sapiens = species on record: Homo sapiens; assay: Inhibition of platelet aggregation induced by arachidonic acid(AA) in human platelet-rich plasma; conditions: read-out: I50
In short: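 Human platelet-rich plasma; aggregation triggered by arachidonic acid. Potency is expressed as the I50 (concentration giving 50% inhibition), reported as mean ± SEM or as mean ± range when n = 2.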

Cavia porcellus [1] = assay: Percent inhibition of increase in pulmonary resistance was measured on arachidonic acid induced bronchoconstriction in the anesthetized guinea pig after 10 min
In short: (§1)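 Anesthetized guinea pigs received the test agent at 1 mg/kg iv. Arachidonic acid (0.5 mg/kg iv) injections were given as challenge. Rises in pulmonary resistance were recorded, and percent inhibition was scored at 3, 10 and 30 min. Values are mean ± SEM, n = 3–5 animals.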

Cavia porcellus [2] = assay: Percent inhibition of increase in pulmonary resistance was measured on arachidonic acid induced bronchoconstriction in the anesthetized guinea pig after 3 min; in short: as §1
Cavia porcellus [3] = assay: Percent inhibition of increase in pulmonary resistance was measured on arachidonic acid induced bronchoconstriction in the anesthetized guinea pig after 30 min; in short: as §1

IC50 (Homo sapiens)	Compound	Inhibition (Cavia porcellus [1])	Inhibition (Cavia porcellus [2])	Inhibition (Cavia porcellus [3])
5.2 µM	O=C(O)CCC/C=C\CC1C(/C=C/[C@@H](O)C2CCCCC2)C2OC1C1OC21 (some centres not stated)			
0.02 µM	O=C(O)CCC/C=C\C[C@@H]1[C@H](CNNC(=O)Nc2ccccc2)[C@H]2CC[C@H]1O2	98%	97%	96%
2.2 µM	CCCCC(C)(C)[C@H](O)/C=C/C1C(C/C=C\CCCC(=O)O)C2OC1C1OC21 (some centres not stated)			
6 µM	COc1ccc2c(c1)c(CC(=O)O)c(C)n2C(=O)c1ccc(Cl)cc1 [INDOMETHACIN]			
38.5 µM	O=C(O)COc1ccc(CCNS(=O)(=O)c2ccccc2)cc1 [SULOTROBAN]	82%	89%	40%

Continued, compound first:

Compound	IC50 (Homo sapiens)	Inhibition (Cavia porcellus [1])	Inhibition (Cavia porcellus [2])	Inhibition (Cavia porcellus [3])
CCCCC[C@H](O)/C=C/C1C(C/C=C\CCCC(=O)O)C2OC1C1OC21 (some centres not stated)	15.3 µM			
CC1([C@H](O)/C=C/C2C(C/C=C\CCCC(=O)O)C3OC2C2OC32)CCCCC1 (some centres not stated)	0.53 µM	67%	85%	22%
O=C(O)CCC/C=C\CC1C(/C=C/[C@@H](O)CCc2ccccc2)C2OC1C1OC21 (some centres not stated)	1.6 µM			
O=C(O)CCC/C=C\CC1C(/C=C/[C@H](O)C2CCCCC2)C2OC1C1OC21 (some centres not stated)	17 µM			
O=C(O)CCC/C=C\CC1C(/C=C/[C@@H](O)CCc2ccc(O)cc2)C2OC1C1OC21 (some centres not stated)	0.27 µM	83%	90%	46%

Reference: ChEMBL document CHEMBL1124110, “Synthesis and pharmacological evaluation of 5,6-exo-epoxy-7-oxabicyclo[2.2.1]heptane derivatives” (J Med Chem, 1988)
